pIC50: −log10 of the molar value. The source made the active and inactive calls. No cut-off for these calls is given here.
Tests used:
[1] = species on record: Oryctolagus cuniculus; assay: (§1) Activation of troponin in rabbit fast skeletal muscle fibers assessed as increase in calcium stimulated activity by measuring compound concentration that produces 40% increase in myofibril ATPase activity at 25% of calcium concentration needed for maximal response by pyruvate kinase/lactate dehydrogenase-coupled based assay
Summary of the method: (§2)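 Myofibril ATPase rate (used as a surrogate for force), with fast-skeletal myofibrils from rabbit muscle. For cardiac and slow-skeletal activity, mixed sarcomeres combine myosin and thin-filament preparations from fast, slow or cardiac muscle. AC40 is the concentration giving a 40% increase in ATPase activity at 25% of the calcium level needed for a maximal response in control preparations. Duplicate experiments.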

[2] = species on record: Oryctolagus cuniculus; assay: as §1, with “30%” for “40%”, “tension” for “myofibril ATPase activity”
Summary of the method: (§3)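 Skinned-fiber tension assay on a mounted fiber, measuring the force–calcium relationship. Fast fibers are rabbit psoas; slow fibers are primarily slow rabbit semimembranosus. DF30 is the concentration giving a 30% increase in tension at 25% of the calcium level needed for a maximal response in control preparations.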

[3] = Extraction ratio in rat liver microsomes measured up to 90 mins by HPLC/MS/MS analysis; format: ADME, microsome; settings: read-out: ERH
[4] = Extraction ratio in human liver microsomes measured up to 90 mins by HPLC/MS/MS analysis; format: ADME, microsome; settings: read-out: ERH
[5] = system: Rattus norvegicus; assay: (§4) Volume of distribution at steady state in Sprague-Dawley rat at 1 mg/kg, po or 1 mg/kg iv via bolus by HPLC method; format: ADME, organism-based; settings: in vivo
Summary of the method: (§5)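 Pharmacokinetics at a dose of 1 mg/kg, comparing oral and intravenous administration to derive bioavailability, clearance and steady-state volume of distribution. In rats, compounds were dosed as crystalline suspensions.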

[6] = system: Rattus norvegicus; assay: Oral bioavailability in Sprague-Dawley rat at 1 mg/kg by HPLC method; format: ADME, organism-based; settings: in vivo; summary of the method: as §5
[7] = Fraction unbound in rat plasma at 5 uM after 6 hrs by equilibrium dialysis based HPLC method; format: ADME, cell-free
[8] = Fraction unbound in human plasma at 5 uM after 6 hrs by equilibrium dialysis based HPLC method; format: ADME, cell-free
[9] = as §4; format: ADME, organism-based; settings: Sprague-Dawley, in vivo, read-out: Vdss; summary of the method: as §5
[10] = system: Rattus norvegicus; assay: Increase in muscle force in rat extensor digitorum longus muscle dosed systemically measured every two mins by in situ live fiber activity assay; format: functional, organism-based
[11] = Extraction ratio in dog liver microsomes measured up to 90 mins by HPLC/MS/MS analysis; format: ADME, Canis lupus familiaris, microsome; settings: read-out: ERH
[12] = Extraction ratio in mouse liver microsomes measured up to 90 mins by HPLC/MS/MS analysis; format: ADME, microsome; settings: read-out: ERH
[13] = system: Canis familiaris; assay: Volume of distribution at steady state in Beagle dog at 1 mg/kg, po or 1 mg/kg iv via bolus by HPLC method; format: ADME, organism-based, Canis lupus familiaris; settings: in vivo; summary of the method: as §5
[14] = system: Mus musculus; assay: Volume of distribution at steady state in mouse at 1 mg/kg, po or 1 mg/kg iv via bolus by HPLC method; format: ADME, organism-based; settings: in vivo; summary of the method: as §5
[15] = Oral bioavailability in Beagle dog at 1 mg/kg by HPLC method; format: ADME, organism-based, Canis lupus familiaris; settings: in vivo; summary of the method: as §5
[16] = Oral bioavailability in mouse at 1 mg/kg by HPLC method; format: ADME, organism-based; settings: in vivo; summary of the method: as §5
[17] = Apparent permeability of the compound in human Caco2 cells; format: ADME, cell-based; settings: caco-2
[18] = biological target: T1, Cytochrome P450 1A2 (Homo sapiens, UniProt P05177); assay: Inhibition of CYP1A2 in human liver microsomes using phenacetin as substrate in presence of NADP; format: ADME
T1 sequence (P05177 whole entry): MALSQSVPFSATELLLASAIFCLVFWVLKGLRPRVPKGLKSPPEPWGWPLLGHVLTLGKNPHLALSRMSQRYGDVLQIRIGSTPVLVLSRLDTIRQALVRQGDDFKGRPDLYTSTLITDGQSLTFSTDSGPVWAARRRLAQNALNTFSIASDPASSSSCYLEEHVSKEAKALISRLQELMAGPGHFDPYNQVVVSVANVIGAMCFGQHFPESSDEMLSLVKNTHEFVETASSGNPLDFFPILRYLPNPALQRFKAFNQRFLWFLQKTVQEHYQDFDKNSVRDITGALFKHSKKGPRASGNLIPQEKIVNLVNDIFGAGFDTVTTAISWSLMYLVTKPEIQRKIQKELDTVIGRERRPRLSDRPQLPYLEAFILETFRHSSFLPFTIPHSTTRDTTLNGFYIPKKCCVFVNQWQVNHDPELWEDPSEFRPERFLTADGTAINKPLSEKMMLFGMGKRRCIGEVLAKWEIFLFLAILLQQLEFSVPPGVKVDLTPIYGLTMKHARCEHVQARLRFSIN

[19] = biological target: T1, Cytochrome P450 1A2; assay: Time dependent inhibition of CYP1A2 in human liver microsomes using phenacetin as substrate preincubated for 30 mins followed by NADP addition; settings: TDE = time-dependent effect
[20] = species on record: Oryctolagus cuniculus; assay: Activation of troponin in rabbit primarily fast psoas muscle fibers assessed as increase in calcium level by skinned fiber assay; summary of the method: as §3
[21] = species on record: Oryctolagus cuniculus; assay: Activation of troponin C in rabbit primarily slow semi membranosus muscle fibers assessed as increase in calcium level by skinned fiber assay; summary of the method: as §3
[22] = species on record: Bos taurus; assay: as §1, with “troponin C” for “troponin”, “[…]” for “rabbit fast”, “[…] bovine cardiac” for “skeletal”; summary of the method: as §2
[23] = species on record: Bos taurus; assay: as §1, with “troponin C” for “troponin”, “bovine masseter slow” for “rabbit fast”; summary of the method: as §2

CCC(CC)n1c(=O)[nH]c2nccnc21
EC40 [1]: 14 µM

CC(C)n1c(=O)[nH]c2ncc(Br)nc21
EC40 [1]: 6 µM
EC30 [2]: 2.2 µM

CC#Cc1cnc2[nH]c(=O)n(C(CC)CC)c2n1
EC40 [1]: > 49 µM

CCc1cnc2[nH]c(=O)n([C@@H](C)c3ccccc3)c2n1
EC40 [1]: 21.8 µM

COc1cnc2[nH]c(=O)n([C@@H](C)c3ccccc3)c2n1
EC40 [1]: 8.9 µM

C[C@@H](c1ccccc1)n1c(=O)[nH]c2ncc(Br)nc21
EC40 [1]: 1.6 µM
EC30 [2]: 3 µM

CCC(CC)n1c(=O)[nH]c2ncc(C(F)(F)F)nc21
EC40 [1]: 11.3 µM

CCC(CC)n1c(O)nc2ncc(C(F)(F)F)nc21
hepatic extraction ratio at 1.5 h [3]: 0.2
hepatic extraction ratio at 1.5 h [4]: < 0.2

C[C@@H](c1ccccc1)n1c(=O)[nH]c2ncc(C#N)nc21
EC40 [1]: > 49 µM

CC[C@H](C)n1c(O)nc2ncc(Br)nc21
hepatic extraction ratio at 1.5 h [3]: 0.3
hepatic extraction ratio at 1.5 h [4]: < 0.2

CCC(CC)n1c(=O)[nH]c2ncc(Cl)nc21
EC40 [1]: 0.5 µM
EC30 [2]: 0.6 µM
hepatic extraction ratio at 1.5 h [3]: 0.4
hepatic extraction ratio at 1.5 h [4]: < 0.2
Vdss [5]: 3.4 L/kg
F [6]: 100%
Fu [7]: 1.1%
Fu [8]: 0.8%

CC(C)(C)n1c(=O)[nH]c2ncc(Br)nc21
EC40 [1]: 0.8 µM
EC30 [2]: 4.6 µM

C#Cc1cnc2nc(O)n(C(CC)CC)c2n1 [TIRASEMTIV]
EC40 [1]: 0.1 µM
EC30 [2]: 0.3 µM
hepatic extraction ratio at 1.5 h [3]: 0.26 to 0.3
hepatic extraction ratio at 1.5 h [4]: < 0.2
Vd [9]: 0.8 to 2.6 L/kg
F [6]: 98%
Fu [7]: 6.9%
Fu [8]: 1.9%
Activity [10]: Dose-dependent effect
hepatic extraction ratio at 1.5 h [11]: < 0.21
hepatic extraction ratio at 1.5 h [12]: 0.24
Vdss [13]: 1.7 L/kg
Vdss [14]: 1 L/kg
bioavailability [15]: 93%
bioavailability [16]: 43%
Papp [17]: > 50 ×10⁻⁶ cm/s
pIC50 [18]: 4.70
inhibition (INH) [19]: Tde

C=Cc1cnc2[nH]c(=O)n([C@@H](C)c3ccccc3)c2n1
EC40 [1]: 3.5 µM
EC30 [2]: 4.6 µM

CC[C@H](C)n1c(=O)[nH]c2ncc(Br)nc21
EC40 [1]: 1 µM
EC30 [2]: 5.1 µM

CSc1cnc2[nH]c(=O)n([C@@H](C)c3ccccc3)c2n1
EC40 [1]: 2.6 µM
EC30 [2]: 3.8 µM

C[C@@H](c1ccccc1)n1c(=O)[nH]c2ncc(-c3ccccc3)nc21
EC40 [1]: > 49 µM

C#Cc1cnc2nc(OC)n(C(CC)CC)c2n1
EC40 [1]: > 39.2 µM

CC(=O)c1cnc2nc(O)n([C@@H](C)c3ccccc3)c2n1
EC40 [1]: > 49 µM

CCC(CC)n1c(=O)[nH]c2ncc(C)nc21
EC40 [1]: 2 µM
EC30 [2]: 4.4 µM

CCC(CC)n1c(O)nc2ncc(OC)nc21
hepatic extraction ratio at 1.5 h [3]: > 0.7
hepatic extraction ratio at 1.5 h [4]: < 0.2

CCC(CC)n1c(=O)[nH]c2ncc(Br)nc21
EC40 [1]: 0.3 µM
EC30 [2]: 0.4 µM

C=Cc1cnc2[nH]c(=O)n(C(CC)CC)c2n1
EC40 [1]: 1.1 µM
EC30 [2]: 1.1 µM
hepatic extraction ratio at 1.5 h [3]: > 0.7
hepatic extraction ratio at 1.5 h [4]: 0.5

CCC(CC)n1c(=O)[nH]c2ncc(OC)nc21
EC40 [1]: 2.2 µM

CCC(CC)n1c(O)nc2ncc(C)nc21
hepatic extraction ratio at 1.5 h [3]: 0.7
hepatic extraction ratio at 1.5 h [4]: < 0.2

C[C@@H](c1ccccc1)n1c(=O)[nH]c2ncc(S(C)(=O)=O)nc21
EC40 [1]: > 49 µM

O=c1[nH]c2ncc(Br)nc2n1C1CC1
EC40 [1]: > 49 µM

O=c1[nH]c2ncc(Br)nc2n1C1CCCCC1
EC40 [1]: 10 µM

C[C@@H](c1ccccc1)n1c(O)nc2ncc(Br)nc21
hepatic extraction ratio at 1.5 h [3]: 0.5
hepatic extraction ratio at 1.5 h [4]: < 0.3

CCC(CC)n1c(O)nc2ncc(C#N)nc21
hepatic extraction ratio at 1.5 h [3]: < 0.2
hepatic extraction ratio at 1.5 h [4]: < 0.2

CCC(CC)n1c(=O)[nH]c2ncc(C#N)nc21
EC40 [1]: 36.3 µM

O=c1[nH]c2ncc(-c3ccco3)nc2n1Cc1ccccc1
EC40 [1]: > 49 µM

C[C@H](c1ccccc1)n1c(=O)[nH]c2ncc(-c3ccco3)nc21
EC40 [1]: > 49 µM

C[C@@H](c1ccccc1)n1c(=O)[nH]c2ncc(-c3ccco3)nc21
Activity [20]: Active
Activity [21]: inactive
EC40 [1]: 7 µM
EC40 [22]: > 49 µM
EC40 [23]: > 39 µM
EC30 [2]: 30.6 µM

CCC(CC)n1c(O)nc2ncc(Br)nc21
hepatic extraction ratio at 1.5 h [3]: 0.4
hepatic extraction ratio at 1.5 h [4]: < 0.2
Vdss [5]: 6.5 L/kg
F [6]: 62%
Fu [7]: 1.3%
Fu [8]: 0.5%

C#Cc1cnc2oc(=O)n(C(CC)CC)c2n1
EC40 [1]: > 39.2 µM

CC(C)(C)n1c(O)nc2ncc(Br)nc21
hepatic extraction ratio at 1.5 h [3]: 0.3
hepatic extraction ratio at 1.5 h [4]: 0.2
